Measured values taken from ChEMBL document CHEMBL4400528, “Discovery and Optimization of Selective and in Vivo Active Inhibitors of the Lysophosphatidylserine Lipase α/β-Hydrolase Domain-Containing 12 (ABHD12)” (J Med Chem, 2019).
Active and inactive are the calls of the source. No cut-off for these calls is given here.

Experiments:
[1] = molecular target: T1, Lysophosphatidylserine lipase ABHD12 (Mus musculus, UniProt Q99LR1); experiment: Inhibition of JJH350 binding to ABHD12 in mouse brain membrane proteome incubated for 20 mins by CuAAC fluorescence dependent gel-based competitive ABPP assay; type: cell membranes
T1 sequence (Q99LR1 whole entry): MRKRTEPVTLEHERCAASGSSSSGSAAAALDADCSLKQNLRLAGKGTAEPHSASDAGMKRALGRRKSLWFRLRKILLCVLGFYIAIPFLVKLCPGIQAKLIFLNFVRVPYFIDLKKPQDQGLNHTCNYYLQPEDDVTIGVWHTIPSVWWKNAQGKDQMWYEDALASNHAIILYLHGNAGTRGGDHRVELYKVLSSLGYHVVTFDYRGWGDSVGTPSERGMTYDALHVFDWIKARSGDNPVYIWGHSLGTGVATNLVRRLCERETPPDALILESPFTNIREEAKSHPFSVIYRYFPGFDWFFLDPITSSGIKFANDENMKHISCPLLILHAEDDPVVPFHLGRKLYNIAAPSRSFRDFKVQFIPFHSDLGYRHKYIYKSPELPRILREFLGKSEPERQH
How it was run: (§1)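 Brain membrane fraction (1 mg/mL; DPBS homogenate, 16,000 x g pellet) treated with inhibitor for 20 min at room temperature. JJH350 (2 μM) added for 45 min at 37 °C, then CuAAC with rhodamine-PEG3-azide, CuSO4, TBTA and TCEP for 1 h at room temperature. Run on 10% SDS-PAGE and read by in-gel fluorescence. ABHD12 band normalized to control-treated sample (100%); IC50 from log dose-response fit.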

[2] = molecular target: T2, Lysophosphatidylserine lipase ABHD12 (Mus musculus) (UniProt Q99LR1); experiment: Inhibition of JJH350 binding to ABHD12 in mouse brain membrane proteome at 2 uM after 20 mins by CuAAC based fluorescence scanning assay relative to control; type: cell membranes; how it was run: as §1
T2 sequence (whole entry): T1 sequence (Q99LR1 whole entry)

[3] = molecular target: T2, Lysophosphatidylserine lipase ABHD12 (Mus musculus); experiment: Inhibition of JJH350 binding to ABHD12 in mouse brain membrane proteome at 10 uM after 20 mins by CuAAC based fluorescence scanning assay relative to control; type: cell membranes; how it was run: as §1
[4] = molecular target: T3, Lysophosphatidylserine lipase ABHD12 (Homo sapiens) (UniProt Q8N2K0); experiment: Inhibition of ABHD12 (unknown origin) expressed in HEK293T cell membranes at 10 uM using 17:1 lyso-PS as substrate preincubated for 20 mins followed by substrate addition measured after 30 mins by LC-MS analysis
T3 sequence (whole entry): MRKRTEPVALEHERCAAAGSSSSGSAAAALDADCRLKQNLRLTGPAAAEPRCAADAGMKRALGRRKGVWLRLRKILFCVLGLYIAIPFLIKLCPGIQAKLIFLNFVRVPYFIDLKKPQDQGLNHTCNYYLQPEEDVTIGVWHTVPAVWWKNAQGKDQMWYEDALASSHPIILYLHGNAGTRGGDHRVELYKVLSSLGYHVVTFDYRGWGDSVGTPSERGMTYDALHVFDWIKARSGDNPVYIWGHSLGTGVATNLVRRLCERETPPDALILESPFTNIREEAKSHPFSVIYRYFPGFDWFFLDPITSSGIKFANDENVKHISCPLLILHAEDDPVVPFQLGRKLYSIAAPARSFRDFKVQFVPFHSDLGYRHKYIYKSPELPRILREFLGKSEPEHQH
How it was run: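 Membranes from HEK293T overexpressing ABHD12 (0.25 mg/mL) in DPBS preincubated with compound for 20 min at room temperature. 17:1 lyso-PS added (100 μM final) and incubated 30 min at 37 °C. Quenched with 2:1 CHCl3/MeOH containing 1 nmol 15:0 FFA internal standard. Organic phase analyzed by LC-MS on C18 with NH4OH-containing gradient.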

[5] = molecular target: T3, Lysophosphatidylserine lipase ABHD12 (Homo sapiens); experiment: Inhibition of ABHD12 in PMA-differentiated human THP1 cells assessed as increase in IL-1beta production at 1 uM treated simultaneously with IFN-gamma/LPS for 24 hrs and measured 6 to 24 hrs after stimulation
How it was run: (§2)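 THP-1 cells grown in RPMI/10% FBS/0.05 mM 2-mercaptoethanol, plated 2.5×10^6 per well. Treated 24 h with 150 ng/mL PMA, washed, rested 24 h. Polarized to M1 with 20 ng/mL IFN-γ plus 10 pg/mL LPS for 24 h. Compound or DMSO (test 0.1–1 μM) present at every step. Media sampled 6 and 24 h after stimulation; cytokines by MSD V-Plex. Mean ± SEM, four biological experiments.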

[6] = molecular target: T3, Lysophosphatidylserine lipase ABHD12 (Homo sapiens); experiment: Inhibition of ABHD12 in PMA-differentiated human THP1 cells assessed as increase in TNF-alpha production at 1 uM treated simultaneously with IFN-gamma/LPS for 24 hrs and measured 6 to 24 hrs after stimulation; how it was run: as §2
[7] = molecular target: T3, Lysophosphatidylserine lipase ABHD12 (Homo sapiens); experiment: Inhibition of ABHD12 in PMA-differentiated human THP1 cells assessed as increase in CCL4 production at 1 uM treated simultaneously with IFN-gamma/LPS for 24 hrs and measured 6 to 24 hrs after stimulation; how it was run: as §2
[8] = molecular target: T3, Lysophosphatidylserine lipase ABHD12 (Homo sapiens); experiment: Inhibition of ABHD12 in PMA-differentiated human THP1 cells assessed as increase in CCL3 production at 1 uM treated simultaneously with IFN-gamma/LPS for 24 hrs and measured 6 to 24 hrs after stimulation; how it was run: as §2
[9] = molecular target: T1, Lysophosphatidylserine lipase ABHD12; experiment: Inhibition of FP-Rh probe binding to ABHD12 in mouse brain membrane proteome incubated for 45 mins by CuAAC fluorescence dependent gel-based competitive ABPP assay; type: cell membranes
How it was run: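 Mouse brain membrane proteome (1 mg/mL) preincubated with inhibitor for 45 min at 37 °C. Labelled with FP-Rh (1 μM) or JJH350 (2 μM) for 45 min at 37 °C. JJH350 samples were clicked to Rh-N3 (25 μM) by CuAAC for 60 min at room temperature. Read by 10% SDS-PAGE and in-gel fluorescence scanning. Band intensity taken relative to control (100%), and IC50 from log(inhibitor) vs normalized response.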

Mus musculus = experiment: In vivo inhibition of JJH350 binding to ABHD12 in mouse at 30 mg/kg, ip treated for 4 hrs by CuAAC based fluorescence scanning assay; type: functional, organism-based
How it was run: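 Mice injected i.p. at 10 μL/g body weight with fresh suspension in EtOH/PEG40/DPBS 1:1:18. Anesthetized with isoflurane, killed by cervical dislocation, tissues harvested. Tissues dounce-homogenized in DPBS; membrane fraction from 16,000 x g spin. Labelled with JJH350, then CuAAC to rhodamine-azide, SDS-PAGE and fluorescence scanning.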

[10] = molecular target: T3, Lysophosphatidylserine lipase ABHD12 (Homo sapiens); experiment: Time dependent inhibition of FP-Rh binding to ABHD12 (unknown origin) expressed in HEK293T cell membranes by gel-based ABPP assay

Structure (SMILES)	IC50 [1]	inhibition [2]	inhibition [3]	also measured
COc1ccc(Oc2ccnc(N3CCC(NC(=S)Nc4cccnc4)CC3)c2)cc1	2.9 µM			
S=C(Nc1cccnc1)NC1CCN(c2cc(OCC3CC3)ccn2)CC1	4.7 µM			
Cc1cnc(N2CCC(NC(=S)Nc3cccnc3)CC2)c(Cl)c1	3.1 µM			
FC(F)(F)Oc1cccc(Oc2ccnc(N3CCC(NC(=S)Nc4cccnc4)CC3)c2Cl)c1	0.089 µM			
FC(F)(F)Oc1ccccc1Oc1ccnc(N2CCC(NC(=S)Nc3cccnc3)CC2)c1Cl	0.096 µM			
FC(F)(F)c1cnc(N2CCCC(NC(=S)Nc3cccnc3)CC2)c(Cl)c1 (centres undefined)		9%	59%	
FC(F)(F)c1cccc(N2CCC(NC(=S)Nc3cccnc3)CC2)n1	0.63 µM			
S=C(Nc1cccnc1)NC1CCN(c2cc(OC3CCCCC3)ccn2)CC1	3.4 µM			
Cc1cnc(N2CCN(NC(=S)Nc3cccnc3)CC2)c(Cl)c1	> 50 µM			inhibition [4]: inactive
N#Cc1c(Oc2ccc(OC(F)(F)F)cc2)ccnc1N1CCC(NC(=S)Nc2cccnc2)CC1	0.18 µM			
COc1ccnc(N2CCC(NC(=S)Nc3cccnc3)CC2)c1	> 5 µM			
S=C(Nc1cccnc1)NC1CCN(c2cc(OCc3ccccc3)ccn2)CC1	2.8 µM			
FC(F)(F)c1cnc(N2C3CCC2CC(NC(=S)Nc2cccnc2)C3)c(Cl)c1 (centres undefined)		19%	63%	
Cc1c(Oc2ccc(OC(F)(F)F)cc2)ccnc1N1CCC(NC(=S)Nc2cccnc2)CC1	0.026 µM			
Fc1ccc(Oc2ccnc(N3CCC(NC(=S)Nc4cccnc4)CC3)c2)cc1	1.4 µM			
FC(F)(F)Oc1ccc(Oc2ccnc(N3CCC(NC(=S)Nc4cccnc4)CC3)c2Cl)cc1	0.025 µM			
S=C(Nc1cccnc1)NC1CCN(c2ncccc2Cl)CC1	> 5 µM			
FC(F)(F)c1cnc(N2CCC(NC(=S)N3CCCc4ccccc43)CC2)c(Cl)c1		0%	0%	
FC(F)(F)Oc1ccc(Oc2ccnc(N3CCCC(NC(=S)Nc4cccnc4)C3)c2Cl)c(Cl)c1 (centres undefined)	90 µM			
FC(F)(F)c1ccnc(N2CCC(NC(=S)Nc3cccnc3)CC2)c1	0.64 µM			
FC(F)(F)c1cnc(N2CCC(NC(=S)Nc3cnc4ccccc4c3)CC2)c(Cl)c1		0%	2%	
S=C(Nc1cccnc1)NC1CCN(c2cc(Oc3ccccc3)ccn2)CC1	1.9 µM			
FC(F)(F)c1ccnc(N2CCC(NC(=S)Nc3cccnc3)CC2)c1Cl	0.3 µM			

Structure (SMILES)	IC50 [1]	inhibition [2]	inhibition [3]	also measured
FC(F)(F)Oc1ccc(Oc2ccnc(N3CCC(NC(=S)Nc4cccnc4)CC3)c2C(F)(F)F)cc1	2.8 µM			
FC(F)(F)c1cc(Cl)nc(N2CCC(NC(=S)Nc3cccnc3)CC2)c1	0.54 µM			
FC(F)(F)c1cnc(NCCCCCCNC(=S)Nc2cccnc2)c(Cl)c1		22%	70%	
FC(F)(F)Oc1ccc(Oc2ccnc(N3CCC[C@H](NC(=S)Nc4cccnc4)C3)c2Cl)c(Cl)c1	> 100 µM			inhibition [5]: inactive; inhibition [6]: inactive; inhibition [7]: inactive; inhibition [8]: inactive
FC(F)(F)Oc1ccc(Oc2ccnc(N3CCC(NC(=S)Nc4cccnc4)CC3)c2)cc1	0.41 µM			
FC(F)(F)c1cccnc1N1CCC(NC(=S)Nc2cccnc2)CC1	> 5 µM			
FC(F)(F)Oc1ccc(Oc2ccnc(N3CCC(NC(=S)Nc4cccnc4)CC3)c2Cl)cc1Cl	0.033 µM			
FC(F)(F)c1cnc(NCCCNC(=S)Nc2cccnc2)c(Cl)c1		0%	0%	
S=C(Nc1cccnc1)NC1CCN(c2cc(Cl)ccn2)CC1	2.1 µM			
COc1ccc(NC(=S)NC2CCN(c3ncc(C(F)(F)F)cc3Cl)CC2)cn1		0%	1%	
COc1ccc(N2CCN(C(=O)ON3C(=O)C4CN(C(=O)c5ccc(Oc6ccccc6)cc5)CCN4C3=O)CC2)cc1 (centres undefined)				IC50 [9]: 0.32 µM; inhibition (Mus musculus): Active
FC(F)(F)c1cnc(N2CCCC(NC(=S)Nc3cccnc3)C2)c(Cl)c1 (centres undefined)		0%	4%	
FC(F)(F)c1cnc(NCCCCCNC(=S)Nc2cccnc2)c(Cl)c1		54%	90%	
FC(F)(F)c1ccc(N2CCC(NC(=S)Nc3cccnc3)CC2)nc1	1.9 µM			
FC(F)(F)c1cnc(N2CCC(NC(=S)Nc3ccccc3)CC2)c(Cl)c1		66%	96%	
FC(F)(F)c1cnc(N2CCC(NC(=S)Nc3cccnc3)C2)c(Cl)c1 (centres undefined)		1%	12%	
FC(F)(F)c1cc(N2CCC(NC(=S)Nc3cccnc3)CC2)ncc1Cl	1.4 µM			
FC(F)(F)c1cnc(NCCCCNC(=S)Nc2cccnc2)c(Cl)c1		12%	35%	
FC(F)(F)c1cnc(N2CCC(NC(=S)Nc3cccnc3)CC2)c(Cl)c1	1.1 µM	89%	96%	TDI [10]: inactive
O=C(Nc1cccnc1)NC1CCN(c2ncc(C(F)(F)F)cc2Cl)CC1		1%	29%	
FC(F)(F)Oc1ccc(Oc2ccnc(N3CCC[C@@H](NC(=S)Nc4cccnc4)C3)c2Cl)c(Cl)c1	100 µM			
COc1ccc(N2CCN(C(=O)ON3C(=O)C4CN(Cc5ccc(Oc6ccccc6)cc5)CCN4C3=O)CC2)cc1 (centres undefined)				IC50 [9]: > 10 µM
CN(C(=S)Nc1cccnc1)C1CCN(c2ncc(C(F)(F)F)cc2Cl)CC1		31%	61%	
